The values that follow come from ChEMBL document CHEMBL3864131, “Development, synthesis and structure-activity-relationships of inhibitors of the macrophage infectivity potentiator (Mip) proteins of Legionella pneumophila and Burkholderia pseudomallei” (Bioorg Med Chem, 2016).

Series [1] can be described thus: Stability of the compound in methanol/HEPES buffer at pH 7.8 at 40 degC for 24 hrs by HPLC analysis. Type of series: physicochemical. The conditions noted are these: read-out: Stability. In outline: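 Compound dilutions incubated for 24 h in methanol with 10 mM HEPES buffer (pH 7.8) at 25 °C and 40 °C. HPLC analysis was done at 0 and 24 h to give the percentage of intact compound remaining.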

For series [2], the target named is Outer membrane protein MIP (Legionella pneumophila, UniProt Q70YI1).
Sequence of Outer membrane protein MIP (Q70YI1 21-233 limits assumed): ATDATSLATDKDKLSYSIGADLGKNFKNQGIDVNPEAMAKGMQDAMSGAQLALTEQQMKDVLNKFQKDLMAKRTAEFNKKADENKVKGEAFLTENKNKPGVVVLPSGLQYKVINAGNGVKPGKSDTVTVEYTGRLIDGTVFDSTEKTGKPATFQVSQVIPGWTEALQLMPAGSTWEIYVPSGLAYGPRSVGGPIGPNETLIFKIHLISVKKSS
The next series is described as follows: in vitro. To be noted: mouse, J774.1 cells.
The nature of series [3]: Stability in human plasma after 4 hrs by HPLC analysis. Format: ADME, cell-free. In outline: (§1)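 Compound incubated in human plasma and sampled at 1, 4 and 24 h. The decrease in compound concentration was followed by HPLC.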
The nature of series [4]: Stability in human plasma after 24 hrs by HPLC analysis. Type of series: ADME, cell-free. In outline: as §1
Series [5] is described as follows: Stability in human plasma after 1 hr by HPLC analysis. Type of series: ADME, cell-free. Put shortly:
as §1

Series [6] can be described thus: Metabolic stability in mouse J774.1 cells at 37 degC after 1 hr by HPLC analysis. Type of series: ADME, cell-based. To be noted: read-out: Stability. Put shortly:
(§2)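 Compound incubated with J774.1 murine macrophages in RPMI medium at 37 °C, sampled at 0, 1 and 24 h, and the remaining compound quantified by HPLC.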

A short description of series [7]: Metabolic stability in mouse J774.1 cells at 37 degC after 24 hrs by HPLC analysis. Format: ADME, cell-based. To be noted: read-out: Stability. Put shortly: as §2

The structures appear in SMILES notation. Where only a bound is given, the exact number is not on record here.

A word on the IC50: it is the concentration that gives 50% inhibition. Consider `O=C(OCCCc1cccnc1)[C@@H]1CCCCN1S(=O)(=O)Cc1ccc(F)cc1`, for which the remaining at 24 h in series [1] was greater than 95%. In series [2], this compound had an IC50 of 5.7 µM. Moreover, the IC50 at 24 h in the series “in vitro” is greater than 100 µM.

For the compound `Nc1cccc(CS(=O)(=O)N2CCCCC2C(=O)OCCCc2cccnc2)c1` (racemic), in series [2], the IC50 was greater than 100 µM. In “in vitro”, 62.3 µM corresponded to half-maximal inhibition (IC50 at 24 h).

In the case of `O=C(NCCOC(=O)[C@@H]1CCCCN1S(=O)(=O)Cc1ccccc1)c1cccnc1`, the Stability was determined as 20% in series [3], 50% in series [4] and 5% in series [5]. This compound also returned an IC50 in series [2] of 11.4 µM. The compound also registered a 50% inhibitory concentration (IC50) at 24 h in the series “in vitro” greater than 100 µM. In addition, the remaining at 1 h in series [6] amounted to 82%. In addition, the remaining at 24 h in series [7] is 81%.

As to `O=C(OCCOc1cccnc1)[C@@H]1CCCCN1S(=O)(=O)Cc1ccccc1`, the remaining at 24 h is greater than 95% in series [1] and 77% in series [7]. Besides, in series [2], half-maximal inhibition (IC50) required 7.7 µM. This compound showed an IC50 at 24 h in “in vitro” greater than 100 µM. Further, the remaining at 1 h in series [6] came to 88%.

In the case of `CC(C)NC(=O)[C@@H]1CCCCN1S(=O)(=O)Cc1ccccc1`, in series [1], the remaining at 24 h is greater than 95%. This compound gave a half-maximal inhibitory concentration (IC50) in series [2] greater than 100 µM. The compound also gave a 50% inhibitory concentration (IC50) at 24 h in “in vitro” greater than 100 µM.

In the case of `O=C(OCCCc1cccnc1)[C@@H]1CCCCN1S(=O)(=O)Cc1ccc(Cl)cc1`, the IC50 in series [2] was determined as 2.4 µM. The IC50 at 24 h in “in vitro” stood at 33.6 µM.

Regarding `O=C(C(=O)N1CCCC[C@H]1C(=O)OCCCc1cccnc1)c1ccccc1`, it took 142 µM to reach half-maximal inhibition in series [2] (IC50). In addition, the 50% inhibitory concentration (IC50) at 24 h in the series “in vitro” stood at 88.1 µM.

Consider `O=C(OCCCc1cccnc1)[C@@H]1CCCCN1S(=O)(=O)Cc1ccccc1`, for which the remaining at 24 h in series [1] stood at 99%. In addition, half-maximal inhibition in series [2] (IC50) was put at 5.8 µM. The IC50 at 24 h in the series “in vitro” was greater than 100 µM.

In the case of `CC(C)Nc1cccc(CS(=O)(=O)N2CCCCC2C(=O)OCCCc2cccnc2)c1` (racemic), the midpoint of inhibition in series [2], the IC50, lay at 41.5 µM. In “in vitro”, this compound registered an IC50 at 24 h of 57.4 µM.

Turning to `COc1cc(CCCOC(=O)[C@@H]2CCCCN2S(=O)(=O)Cc2ccccc2)cc(OC)c1OC`, the remaining at 24 h in series [1] amounted to 99%.

On to `O=C(OCCCc1cccnc1)[C@@H]1CCCCN1S(=O)(=O)Cc1cccc([N+](=O)[O-])c1`, for which the IC50 in series [2] stood at 7.9 µM. Further, the IC50 at 24 h in “in vitro” is 48.2 µM.

In series [2], `COc1cc(C(=O)NC[C@H](C)OC(=O)[C@@H]2CCCCN2S(=O)(=O)Cc2ccccc2)cc(OC)c1OC` returned an IC50 of 2.2 µM. In addition, the IC50 at 24 h in “in vitro” is greater than 100 µM.

`O=C(OCCCc1cccnc1)[C@@H]1CCCCN1S(=O)(=O)Cc1cccc(Cl)c1` displayed an IC50 in series [2] of 7.5 µM. The same compound returned an IC50 at 24 h in the series “in vitro” of 43.3 µM.

Regarding `C[C@@H](CNC(=O)c1cccnc1)OC(=O)[C@@H]1CCCCN1S(=O)(=O)Cc1ccccc1`, the remaining at 24 h was greater than 95% in series [1] and 97% in series [7]. Moreover, the IC50 in series [2] worked out at 3.5 µM. In the series “in vitro”, this compound registered a half-inhibitory concentration (IC50) at 24 h greater than 100 µM. In addition, the remaining at 1 h in series [6] is 95%.

Consider `COCCOc1cc(OCCOC)cc(C(=O)OCCOC(=O)[C@@H]2CCCCN2S(=O)(=O)Cc2ccccc2)c1`, for which the remaining at 24 h in series [1] came out at 85%; in series [7], 59%. For the same compound, in series [2], the IC50 turned out to be 8.6 µM. This compound also had an IC50 at 24 h in the series “in vitro” greater than 80 µM. Moreover, the remaining at 1 h in series [6] was 98%.

For `Nc1ccc(CS(=O)(=O)N2CCCCC2C(=O)OCCCc2cccnc2)cc1` (racemic), the IC50 in series [2] is 21.4 µM. The same compound registered an IC50 at 24 h in the series “in vitro” greater than 100 µM.

`O=C(OCCCc1cccnc1)C1CCCCN1S(=O)(=O)Cc1cccc([N+](=O)[O-])c1` (racemic) came in with an IC50 in series [2] of 8.7 µM. For the same compound, the IC50 at 24 h in “in vitro” was 46.7 µM.

Consider `O=C(OCCOC(=O)[C@@H]1CCCCN1S(=O)(=O)Cc1ccccc1)c1cccnc1`, for which the remaining at 24 h came to 40% in series [1] and 50% in series [7]. Further, the midpoint of inhibition in series [2], the IC50, lay at 2.6 µM. Further, in “in vitro”, the IC50 at 24 h was greater than 100 µM. In series [6], the remaining at 1 h was found to be 82%.

`O=C(OCCCc1cccnc1)C1CCCCN1S(=O)(=O)Cc1ccc([N+](=O)[O-])cc1` (racemic) returned an IC50 in series [2] of 3.9 µM. In the series “in vitro”, this compound gave an IC50 at 24 h of 56.7 µM.

As to `CC(C)OC(=O)C1CCCCN1S(=O)(=O)Cc1ccccc1` (racemic), the remaining at 24 h in series [1] is greater than 95%. Further, in series [2], it took 79.2 µM to reach half-maximal inhibition (IC50). Further, the IC50 at 24 h in the series “in vitro” was greater than 100 µM.

With `COCCOc1cc(OCCOC)cc(C(=O)NCCOC(=O)[C@@H]2CCCCN2S(=O)(=O)Cc2ccccc2)c1`, the remaining at 24 h in series [1] was greater than 95%. For the same compound, half-maximal inhibition in series [2] (IC50) required 5.6 µM. The compound further displayed an IC50 at 24 h in the series “in vitro” greater than 100 µM.

As for `C[C@H](CNC(=O)c1cccnc1)OC(=O)[C@@H]1CCCCN1S(=O)(=O)Cc1ccccc1` (single isomer, unassigned), the half-inhibitory concentration (IC50) in series [2] was determined as 11.5 µM. In “in vitro”, this compound showed an IC50 at 24 h greater than 100 µM.

In series [2], `CC(C)Nc1ccc(CS(=O)(=O)N2CCCCC2C(=O)OCCCc2cccnc2)cc1` (racemic) showed an IC50 of 44.5 µM. It took 44.3 µM to reach half-maximal inhibition in “in vitro” (IC50 at 24 h).

For the compound `O=C(OCCCc1cccnc1)C1CCCCN1S(=O)(=O)Cc1ccccc1` (racemic), the midpoint of inhibition in series [2], the IC50, lay at 10.7 µM. The compound also yielded an IC50 at 24 h in the series “in vitro” greater than 100 µM.

As for `O=C(OCCO)C1CCCCN1S(=O)(=O)Cc1ccccc1` (racemic), the remaining at 24 h in series [1] was greater than 95%; in series [7] it was 86%. Half-maximal inhibition in series [2] (IC50) required 94 µM. Also, the concentration for half-maximal inhibition (IC50) at 24 h in “in vitro” is greater than 100 µM. For the same compound, the remaining at 1 h in series [6] amounted to 95%.

In series [2], `COc1cc(C(=O)NCCOC(=O)[C@@H]2CCCCN2S(=O)(=O)Cc2ccccc2)ccc1O` gave an IC50 of 3.2 µM. This compound also registered a half-maximal inhibitory concentration (IC50) at 24 h in the series “in vitro” greater than 100 µM.

On to `O=C(OCCCc1cccnc1)C1CCCCN1C(=O)COc1ccc(Cl)cc1` (racemic), for which half-maximal inhibition in series [2] (IC50) was put at 89.3 µM. This compound yielded an IC50 at 24 h in “in vitro” of 50.9 µM.
